Laboratory results from ChEMBL document CHEMBL1772954, “Antifungal, cytotoxic and SAR studies of a series of N-alkyl, N-aryl and N-alkylphenyl-1,4-pyrrolediones and related compounds” (Bioorg Med Chem, 2011).
Values after ≈ are worked out from the molar mass of the structure shown.

Assays:
Assay type in all cases: functional
[1] = system: Trichophyton mentagrophytes; assay: Antifungal activity against Trichophyton mentagrophytes ATCC 9972
In short: (§1)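 Dermatophytes tested by CLSI M38-A2 microdilution in MOPS-buffered RPMI-1640 at pH 7.0. Inoculum 1-5 × 10^3 CFU/mL; compounds 250 to 0.24 µg/ml in twofold steps, final DMSO <1%. Incubated at 28 °C in a moist, dark chamber and read according to control growth. MIC is the lowest concentration with complete inhibition. MFC is the lowest concentration with no growth after duplicate subculture on SDA.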

Saccharomyces cerevisiae = assay: Antifungal activity against Saccharomyces cerevisiae ATCC 9763
In short: (§2)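 CLSI M27-A3 broth microdilution in RPMI-1640 buffered to pH 7.0 with MOPS. Inoculum 1-5 × 10^3 CFU/mL. Compound twofold dilutions from 250 to 0.24 µg/ml, final DMSO <1%. Incubated at 35 °C in a moist, dark chamber and read at 48 h. MIC is the lowest concentration giving total growth inhibition. For MFC, 5 µL from clear wells was plated in duplicate on SDA; MFC is the lowest concentration with no growth.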

Nannizzia gypsea = assay: Antifungal activity against Microsporum gypseum C 115 2000; in short: as §1
Trichophyton rubrum = assay: Antifungal activity against Trichophyton rubrum C 113 2000; in short: as §1
Cryptococcus neoformans = assay: Antifungal activity against Cryptococcus neoformans ATCC 32264; in short: as §2
Aspergillus flavus = assay: Antifungal activity against Aspergillus flavus ATCC 9170
In short: (§3)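 Broth microdilution per CLSI M38-A2 in RPMI-1640 with MOPS at pH 7.0. Inoculum 1-5 × 10^3 CFU/mL, with twofold compound dilutions spanning 250-0.24 µg/ml (final DMSO <1%). Plates incubated at 35 °C, moist and dark, and read when the control fungus had grown. MIC is total growth inhibition. MFC comes from subculturing clear wells in duplicate onto SDA.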

Aspergillus niger = assay: Antifungal activity against Aspergillus niger ATCC 9029; in short: as §3
Aspergillus fumigatus = assay: Antifungal activity against Aspergillus fumigatus ATCC 26934; in short: as §3
Candida tropicalis = assay: Antifungal activity against Candida tropicalis C 131 2000; in short: as §2
Candida albicans = assay: Antifungal activity against Candida albicans ATCC 10213; in short: as §2

SMILES	MIC [1]	MIC (Saccharomyces cerevisiae)	MIC (Nannizzia gypsea)	MIC (Trichophyton rubrum)	MIC (Cryptococcus neoformans)	MIC (Aspergillus flavus)	MIC (Aspergillus niger)	MIC (Aspergillus fumigatus)	MIC (Candida tropicalis)	MIC (Candida albicans)	MFC [1]	MFC (Saccharomyces cerevisiae)	MFC (Nannizzia gypsea)	MFC (Trichophyton rubrum)	MFC (Cryptococcus neoformans)	MFC (Aspergillus flavus)	MFC (Aspergillus niger)	MFC (Aspergillus fumigatus)	MFC (Candida tropicalis)	MFC (Candida albicans)
O=C1C(c2ccccc2)=C(c2ccccc2)C(=O)N1CCCc1ccccc1	> 250 µg/mL	> 250 µg/mL	> 250 µg/mL	> 250 µg/mL	> 250 µg/mL	> 250 µg/mL	> 250 µg/mL	> 250 µg/mL	> 250 µg/mL	> 250 µg/mL	> 250 µg/mL	> 250 µg/mL	> 250 µg/mL	> 250 µg/mL	> 250 µg/mL	> 250 µg/mL	> 250 µg/mL	> 250 µg/mL	> 250 µg/mL	> 250 µg/mL
O=C1C(Cl)=C(Cl)C(=O)N1c1ccccc1	> 250 µg/mL	> 250 µg/mL	> 250 µg/mL	> 250 µg/mL	> 250 µg/mL	> 250 µg/mL	> 250 µg/mL	> 250 µg/mL	> 250 µg/mL	> 250 µg/mL	> 250 µg/mL	> 250 µg/mL	> 250 µg/mL	> 250 µg/mL	> 250 µg/mL	> 250 µg/mL	> 250 µg/mL	> 250 µg/mL	> 250 µg/mL	> 250 µg/mL
CC1=C(C)C(=O)N(CCCc2ccccc2)C1=O	250 µg/mL (≈ 1030 µM)	> 250 µg/mL	125 µg/mL (≈ 514 µM)	62.5 µg/mL (≈ 257 µM)	125 µg/mL (≈ 514 µM)	> 250 µg/mL	> 250 µg/mL	> 250 µg/mL	> 250 µg/mL	> 250 µg/mL	> 250 µg/mL	> 250 µg/mL	250 µg/mL (≈ 1030 µM)	250 µg/mL (≈ 1030 µM)	250 µg/mL (≈ 1030 µM)	> 250 µg/mL	> 250 µg/mL	> 250 µg/mL	> 250 µg/mL	> 250 µg/mL
CC1=C(C)C(=O)N(CCCCc2ccccc2)C1=O	125 µg/mL (≈ 486 µM)	> 250 µg/mL	250 µg/mL (≈ 972 µM)	125 µg/mL (≈ 486 µM)	> 250 µg/mL	> 250 µg/mL	> 250 µg/mL	> 250 µg/mL	> 250 µg/mL	> 250 µg/mL	> 250 µg/mL	> 250 µg/mL	> 250 µg/mL	250 µg/mL (≈ 972 µM)	> 250 µg/mL	> 250 µg/mL	> 250 µg/mL	> 250 µg/mL	> 250 µg/mL	> 250 µg/mL
O=C(O)/C=C\C(=O)Nc1ccccc1	250 µg/mL (≈ 1310 µM)	125 µg/mL (≈ 654 µM)	125 µg/mL (≈ 654 µM)	62.5 µg/mL (≈ 327 µM)	> 250 µg/mL	> 250 µg/mL	> 250 µg/mL	> 250 µg/mL	> 250 µg/mL	–	> 250 µg/mL	> 250 µg/mL	> 250 µg/mL	250 µg/mL (≈ 1310 µM)	> 250 µg/mL	> 250 µg/mL	> 250 µg/mL	> 250 µg/mL	> 250 µg/mL	> 250 µg/mL
CC1=C(C)C(=O)N(c2ccccc2)C1=O	125 µg/mL (≈ 621 µM)	> 250 µg/mL	250 µg/mL (≈ 1240 µM)	62.5 µg/mL (≈ 311 µM)	125 µg/mL (≈ 621 µM)	> 250 µg/mL	> 250 µg/mL	> 250 µg/mL	> 250 µg/mL	> 250 µg/mL	250 µg/mL (≈ 1240 µM)	> 250 µg/mL	> 250 µg/mL	125 µg/mL (≈ 621 µM)	250 µg/mL (≈ 1240 µM)	> 250 µg/mL	> 250 µg/mL	> 250 µg/mL	> 250 µg/mL	> 250 µg/mL
CN(C/C=C/C#CC(C)(C)C)Cc1cccc2ccccc12 [TERBINAFINE]	0.03 µg/mL (≈ 0.103 µM)	–	0.03 µg/mL (≈ 0.103 µM)	0.01 µg/mL (≈ 0.0343 µM)	–	–	–	–	–	–	0.06 µg/mL (≈ 0.206 µM)	–	0.06 µg/mL (≈ 0.206 µM)	0.03 µg/mL (≈ 0.103 µM)	–	–	–	–	–	–

The next lines start with results.

MIC [1]	MIC (Saccharomyces cerevisiae)	MIC (Nannizzia gypsea)	MIC (Trichophyton rubrum)	MIC (Cryptococcus neoformans)	MIC (Aspergillus flavus)	MIC (Aspergillus niger)	MIC (Aspergillus fumigatus)	MIC (Candida tropicalis)	MIC (Candida albicans)	SMILES	MFC [1]	MFC (Saccharomyces cerevisiae)	MFC (Nannizzia gypsea)	MFC (Trichophyton rubrum)	MFC (Cryptococcus neoformans)	MFC (Aspergillus flavus)	MFC (Aspergillus niger)	MFC (Aspergillus fumigatus)	MFC (Candida tropicalis)	MFC (Candida albicans)
125 µg/mL (≈ 581 µM)	250 µg/mL (≈ 1160 µM)	125 µg/mL (≈ 581 µM)	62.5 µg/mL (≈ 290 µM)	125 µg/mL (≈ 581 µM)	> 250 µg/mL	> 250 µg/mL	> 250 µg/mL	125 µg/mL (≈ 581 µM)	125 µg/mL (≈ 581 µM)	CC1=C(C)C(=O)N(Cc2ccccc2)C1=O	250 µg/mL (≈ 1160 µM)	> 250 µg/mL	250 µg/mL (≈ 1160 µM)	125 µg/mL (≈ 581 µM)	250 µg/mL (≈ 1160 µM)	> 250 µg/mL	> 250 µg/mL	> 250 µg/mL	> 250 µg/mL	> 250 µg/mL
250 µg/mL (≈ 1090 µM)	> 250 µg/mL	250 µg/mL (≈ 1090 µM)	62.5 µg/mL (≈ 273 µM)	250 µg/mL (≈ 1090 µM)	> 250 µg/mL	> 250 µg/mL	> 250 µg/mL	> 250 µg/mL	> 250 µg/mL	CC1=C(C)C(=O)N(CCc2ccccc2)C1=O	> 250 µg/mL	> 250 µg/mL	> 250 µg/mL	250 µg/mL (≈ 1090 µM)	> 250 µg/mL	> 250 µg/mL	> 250 µg/mL	> 250 µg/mL	> 250 µg/mL	> 250 µg/mL
> 250 µg/mL	> 250 µg/mL	> 250 µg/mL	> 250 µg/mL	> 250 µg/mL	> 250 µg/mL	> 250 µg/mL	> 250 µg/mL	> 250 µg/mL	> 250 µg/mL	O=C1C(c2ccccc2)=C(c2ccccc2)C(=O)N1c1ccccc1	> 250 µg/mL	> 250 µg/mL	> 250 µg/mL	> 250 µg/mL	> 250 µg/mL	> 250 µg/mL	> 250 µg/mL	> 250 µg/mL	> 250 µg/mL	> 250 µg/mL
> 250 µg/mL	> 250 µg/mL	> 250 µg/mL	> 250 µg/mL	> 250 µg/mL	> 250 µg/mL	> 250 µg/mL	> 250 µg/mL	> 250 µg/mL	> 250 µg/mL	O=C1C(c2ccccc2)=C(c2ccccc2)C(=O)N1Cc1ccccc1	> 250 µg/mL	> 250 µg/mL	> 250 µg/mL	> 250 µg/mL	> 250 µg/mL	> 250 µg/mL	> 250 µg/mL	> 250 µg/mL	> 250 µg/mL	> 250 µg/mL
> 250 µg/mL	> 250 µg/mL	> 250 µg/mL	> 250 µg/mL	> 250 µg/mL	> 250 µg/mL	> 250 µg/mL	> 250 µg/mL	> 250 µg/mL	> 250 µg/mL	O=C1C(c2ccccc2)=C(c2ccccc2)C(=O)N1CCc1ccccc1	> 250 µg/mL	> 250 µg/mL	> 250 µg/mL	> 250 µg/mL	> 250 µg/mL	> 250 µg/mL	> 250 µg/mL	> 250 µg/mL	> 250 µg/mL	> 250 µg/mL
> 250 µg/mL	> 250 µg/mL	> 250 µg/mL	> 250 µg/mL	> 250 µg/mL	> 250 µg/mL	> 250 µg/mL	> 250 µg/mL	> 250 µg/mL	> 250 µg/mL	O=C1C(c2ccccc2)=C(c2ccccc2)C(=O)N1CCCCc1ccccc1	> 250 µg/mL	> 250 µg/mL	> 250 µg/mL	> 250 µg/mL	> 250 µg/mL	> 250 µg/mL	> 250 µg/mL	> 250 µg/mL	> 250 µg/mL	> 250 µg/mL
> 250 µg/mL	250 µg/mL (≈ 1220 µM)	> 250 µg/mL	> 250 µg/mL	> 250 µg/mL	> 250 µg/mL	> 250 µg/mL	> 250 µg/mL	> 250 µg/mL	–	O=C(O)/C=C\C(=O)NCc1ccccc1	> 250 µg/mL	> 250 µg/mL	> 250 µg/mL	> 250 µg/mL	> 250 µg/mL	> 250 µg/mL	> 250 µg/mL	> 250 µg/mL	> 250 µg/mL	> 250 µg/mL
